EBV gp42 inh = EBV gp42 inhibition; 220,000 compounds, 0.42% hits; Fluorescence polarization binding assay, mP read-out; Q1HVG2; inhibition, % (tested at 21.74 µM); in the data active means inhibition above about 50%
MEX-5 binding = C. elegans MEX-5 TCR-2 RNA binding activity. MEX-5/FITC-TCR2 RNA binding, fluorescence polarization; active compounds read low. activity score (negative = inhibition of binding), % at 10 µM. 300,000 compounds, 0.38% hits;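 active means inhibition past about -25% in most replicates, and total fluorescence under double the plate's negative control median, limit read from the data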;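 further: 0% = DMSO and -100% = 5 µM competing unlabeled TCR2 RNA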
Target sequence (Q9XUB2 whole entry, looked up): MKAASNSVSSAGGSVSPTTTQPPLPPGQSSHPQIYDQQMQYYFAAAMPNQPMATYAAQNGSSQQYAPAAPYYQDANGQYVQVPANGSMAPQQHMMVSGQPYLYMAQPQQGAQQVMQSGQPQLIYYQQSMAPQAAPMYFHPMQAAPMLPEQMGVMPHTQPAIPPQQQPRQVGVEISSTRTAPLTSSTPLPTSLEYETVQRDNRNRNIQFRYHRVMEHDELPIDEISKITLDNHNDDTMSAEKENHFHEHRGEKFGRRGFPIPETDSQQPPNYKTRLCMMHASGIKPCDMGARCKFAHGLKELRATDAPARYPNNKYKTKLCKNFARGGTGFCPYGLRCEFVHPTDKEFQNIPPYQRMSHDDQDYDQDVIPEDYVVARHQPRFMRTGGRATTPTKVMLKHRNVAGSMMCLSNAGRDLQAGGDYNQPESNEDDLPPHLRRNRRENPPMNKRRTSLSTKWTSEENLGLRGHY
IMP-1 inh = inhibitors of Pseudomonas aeruginosa IMP-1 metallo-beta-lactamase; 290,000 compounds, 0.45% hits; AID 1556; purified IMP-1, nitrocefin hydrolysis, epi-absorbance fluorescence; inhibition, % at 5.6 µM;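 active means inhibition above the mean plus 3 SD of all compounds in the same screening run, cut at about 4.5% in these data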;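 further: 0% = IMP-1 with DMSO and 100% = DMSO wells lacking enzyme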
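System: purified IMP-1 / Input: IMP-1 dispensed at 0.2 nM / Medium: 50 mM HEPES pH 7.1, 50 µM ZnSO4, 0.05% Brij 35 / Timing: 15 min enzyme–compound preincubation, then 25 min nitrocefin reaction, 25 °C / Technique: plate fluorescence quenching by hydrolysis product, ex 480/em 530 nm / Repeats: singlicate testing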
Bcl-xL primary = Bcl-xL (human) inhibition. Q07817. GST-Bcl-xL / FITC-Bim BH3 peptide fluorescence polarization. inhibition, % at 10.9 µM. 320,000 compounds, 0.7% hits. AID 2129;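 active means inhibition above the mean of all tested compounds plus 3 SD, cutoff set per campaign, cut at about 30% in these data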;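 further: 0% = DMSO wells and 100% = unlabeled Bim-BH3 peptide competitor; inhibitors lower millipolarization by displacing the labeled peptide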
GLD-1 RNA inh = GLD-1-TGE RNA interaction inhibition (C. elegans). Q17339. purified GLD-1 + fluorescein TGE RNA, fluorescence polarization. inhibition, % at 5.96 µM. 320,000 compounds, 0.44% hits;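 active means percent inhibition above a per-plate cutoff, the plate mean of test compounds plus 3 SD, cut at about 30% in these data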;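 further: 0% = DMSO wells with GLD-1 and probe and 100% = wells lacking GLD-1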
VIM-2 inhibitor = inhibitors of Pseudomonas aeruginosa VIM-2 metallo-beta-lactamase; purified VIM-2, nitrocefin hydrolysis, epi-absorbance fluorescence; inhibition, % at 5.6 µM; 290,000 compounds, 0.89% hits; AID 1527;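 active means inhibition above the mean of all tested compounds plus 3 SD, cutoff set per screening run, cut at about 7.5% in these data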;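 further: red hydrolysis product quenches plate fluorescence so inhibitors raise well fluorescence; 0% = enzyme with DMSO and 100% = DMSO without enzyme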
* = called active by the depositor; ? = inconclusive; . = no result shown. Most compounds without a hit are left out; they make up all but 2.2% or so of the library.

SMILES	EBV gp42 inh	MEX-5 binding	IMP-1 inh	Bcl-xL primary	GLD-1 RNA inh	VIM-2 inhibitor
Nc1c(C(=O)Nc2nccs2)sc2nc(-c3cccs3)cc(C(F)(F)F)c12	1	-1	-1	31*	20	-3
CCCN1CCN(CCCNC(=O)c2cc3c(=O)oc4ccc(C)cc4c3s2)CC1	.	2	-3	10	-1	12*
O=C(O)c1cccnc1C(=O)N1CCc2c([nH]c3ccccc23)C1C(F)(F)F (stereo not drawn)	2	-4	-3	4	0	9.4*
O=C(NCCCO)c1c(O)c2cccc3c2n(c1=O)CCC3	.	-1	-3	5	-8	11*
CN1C(=O)N(C)c2ccc(Br)c3cccc1c23	.	-3	1	.	.	11*
Cc1ccc(NC(=O)CN2CCCC2)cc1Br	.	-1	-1	-1	2	0
CCCCNC(=O)c1c(O)c2cccc3c2n(c1=O)CCC3	-14	2	-3	2	-4	-3
NC(=S)n1[nH]c(-c2ccc([N+](=O)[O-])cc2)c(N=Nc2cccc(Cl)c2)c1=O	100*	-2	-1	.	.	-3
Cc1nc(-c2ccccc2)nc2[nH]ccc(=O)c12	-1	1	-5	4	8	-5
CCOC(=O)c1ccc(NC(=O)CCCN2C(=O)NC3(CCCC3)C2=O)cc1	.	.	.	2	5	.
Cc1c(NC(=O)c2ccc(NC(=O)C3CC3)cc2)cccc1C(=O)O	.	1	-1	7	7	-2
Cc1cccn2c(=O)c3cc(C(=O)N4COCC4(C)C)sc3nc12	3	1	-3	1	1	3
Cc1nnc(NC(=O)c2ccc(F)c(S(=O)(=O)N3CCCCC3)c2)s1	.	1	-1	-1	-5	0
NS(=O)(=O)c1ccc(CNC(=O)CSc2nc3ccc(Cl)cc3[nH]2)cc1	.	1	-2	5	5	-1
CC(C)(C)c1ccc(S(=O)(=O)N2CCNC(=O)C2)cc1	.	.	.	.	2	.
CN(C)S(=O)(=O)c1cccc(NC(=O)C2CCN(S(=O)(=O)c3cccs3)CC2)c1	.	.	.	.	3	.
N#Cc1c(C(F)(F)F)cc(-c2cccc(Cl)c2)[nH]c1=O	-26	2	0	12	-3	8.7*
O=C(CN1C(=O)/C(=C/c2cccc(Cl)c2)SC1=S)NC1C=CS(=O)(=O)C1 (stereo not drawn)	.	-3	4	7	0	-2
COc1ccc(OC)c(/C=C2\SC(=S)N(C(C(=O)O)c3ccccc3)C2=O)c1 (stereo not drawn)	-31	7	4.8*	8	-12	4
COc1cccc(=O)c2c(C)oc(C)c12	18	-71*	-3	20	17	-4
N#Cc1c(N)sc(=S)c2c1CCCC2	48	-2	2	142*	102*	2
O=c1ccc2cc3c4c(c2o1)CCCN4CCC3	129*	?	-3	97*	89*	-2
CN(C(=O)CN1C(=O)NC2(CCc3ccccc32)C1=O)C1CCCCC1 (stereo not drawn)	.	.	.	.	6	.
CS(=O)(=O)N1CCN(c2ccc(NC(=O)COc3ccccc3[N+](=O)[O-])cc2)CC1	.	0	-1	3	-4	-3
Cc1ccc(Sc2cc(C(=O)NCCCN(C)C)c3ccccc3n2)cc1	.	1	0	78*	69*	-1
SMILES	EBV gp42 inh	MEX-5 binding	IMP-1 inh	Bcl-xL primary	GLD-1 RNA inh	VIM-2 inhibitor
CC(C)c1ccc(/C=C2\Oc3c(ccc(O)c3CN3CCN(C)CC3)C2=O)cc1	-28	-20	-1	41*	-6	6
O=C(Cn1cnc2c(cnn2-c2ccc(Cl)cc2)c1=O)NC1CCCCC1	-18	.	5.4*	4	3	-2
CCOc1ccc2nc(N3C(=O)CNC3=S)sc2c1	5	1	-4	2	6	-3
CCOC(=O)c1sc(-c2ccc(C(F)(F)F)cc2)nc1O	14	-4	4.9*	36*	12	-1
O=C(NCCC1=CCCCC1)C(=O)NCCc1ccc(Cl)cc1	-16	-1	0	4	-13	0
CCCOc1cccc(C(=O)NC(=S)Nc2ccc(N3CCN(C)CC3)cc2)c1	7	-4	0	7	-1	12*
O=C1CCC(C(=O)N2CCCC(N3CCN(c4cccc(C(F)(F)F)c4)CC3)C2)=NN1 (stereo not drawn)	.	1	-2	4	3	0
CCC(C)c1ccccc1N1CC(C(=O)NCCc2ccc(OC)c(OC)c2)CC1=O (stereo not drawn)	.	-2	.	6	5	.
CCC(C)c1ccc(NC(=O)c2cccnc2)cc1 (stereo not drawn)	-4	-1	-4	3	2	-4
N#CC12C(N)=NC3(OCCO3)C1(C#N)C1=C(CCC1)NC2c1ccccc1 (stereo not drawn)	-7	-8	1	35*	63*	-4
CN(Cc1ccco1)S(=O)(=O)c1nnc(NC(=O)c2ccccc2Cl)s1	.	-2	-3	13	3	9.1*
COc1ccc2nc(C)cc(NCCN3CCOCC3)c2c1	.	0	-2	-1	-3	-1
CCCCOc1ccc2c(c1)/C(=C(\C(Cl)=C(Cl)Cl)[N+](=O)[O-])N2	56*	-59*	-2	101*	63*	0
Cc1cc(O)c(Oc2cc(C)cc(O)c2O)c(O)c1	-9	-49*	-2	27	11	-3
COc1ccccc1-c1nn(Cc2ccccc2)cc1C(=O)NCC(c1ccco1)N1CCCC1 (stereo not drawn)	.	.	.	-2	0	.
COc1cc(C(=O)NC(c2ccccc2)c2ccccc2)cc(OC)c1C	.	-47*	-1	3	6	-3
Cn1nc(-c2ccc(Cl)cc2)c2cc(C(=O)N3CCN(C(=O)c4ccco4)CC3)sc21	-5	-2	1	1	-1	0
N#Cc1c(SCC(=O)Nc2nc3ccc(Br)cc3s2)sc2c(O)cc(=O)[nH]c12	.	-2	-1	19	-8	-2
Cn1c(CNC(=O)CNC(=O)c2ccc(F)cc2)cc(=O)n(C)c1=O	.	2	-3	4	-1	-2
Cc1ccc2nc(Cl)c3cc(C(=O)N(CCN(C)C)Cc4ccco4)sc3c2c1	-5	-3	2	0	-3	8.3*
Oc1cccc(/C=N/N2CCCCC2)c1O	.	-7	-5	3	-7	-6
Oc1ccc2ccccc2c1N=Nc1ccccn1	0	-8	-5	2	-5	-2
CC(CC(=O)OCC(=O)NCc1ccc(Cl)cc1)c1ccccc1 (stereo not drawn)	.	.	.	3	-5	.
